These results are taken from ChEMBL document CHEMBL3102739, “Synthesis and antiproliferative activity of conformationally restricted 1,2,3-triazole analogues of combretastatins in the sea urchin embryo model and against human cancer cell lines” (Bioorg Med Chem, 2014).

What all share (assay type): functional
One experiment relates to SK-MEL-28. The experiment can be described thus: Growth inhibition of human SK-MEL-28 cells after 48 hrs by SRB assay. To be noted: SK-MEL-28, 48 h. Background: In SRB staining, fixed cells bind dye roughly in proportion to their protein.
A further experiment concerns SNB-19. The experiment can be described thus: Growth inhibition of human SNB19 cells after 48 hrs by SRB assay. To be noted: SNB-19, 48 h.
Experiment [1] can be described thus: Growth inhibition of human OVCAR5 cells after 48 hrs by SRB assay. To be noted: OVCAR-5, 48 h.
Experiment [2] in a line: Growth inhibition of human UACC257 cells after 48 hrs by SRB assay. To be noted: UACC-257, 48 h.
The test system of a further experiment is NCI-H23. The experiment can be described thus: Growth inhibition of human NCI-H23 cells after 48 hrs by SRB assay. To be noted: NCI-H23, 48 h.
The next experiment concerns U-251. The experiment can be described thus: Growth inhibition of human U251 cells after 48 hrs by SRB assay. To be noted: U-251, 48 h.
The next experiment has as its system SR. The experiment in a line: Growth inhibition of human SR cells after 48 hrs by SRB assay.
Another experiment relates to SF-268. The experiment can be described thus: Growth inhibition of human SF268 cells after 48 hrs by SRB assay. To be noted: SF-268, 48 h.
The test system of another experiment is NCI-H322M. The experiment can be described thus: Growth inhibition of human NCI-H322M cells after 48 hrs by SRB assay.
Another experiment deals with IGROV-1. The experiment can be described thus: Growth inhibition of human IGROV1 cells after 48 hrs by SRB assay. To be noted: IGROV-1, 48 h.
The subject of the next experiment is Malme-3M. The experiment can be described thus: Growth inhibition of human MALME-3M cells after 48 hrs by SRB assay.
The test system of a further experiment is PC-3. The experiment can be described thus: Growth inhibition of human PC3 cells after 48 hrs by SRB assay. To be noted: PC-3, 48 h.
The test system of the next experiment is OVCAR-8. The experiment can be described thus: Growth inhibition of human OVCAR8 cells after 48 hrs by SRB assay. To be noted: OVCAR-8, 48 h.
The subject of another experiment is MCF7. The experiment can be described thus: Growth inhibition of human MCF7 cells after 48 hrs by SRB assay. To be noted: MCF7, 48 h.
The next experiment has as its system Paracentrotus lividus. The experiment in a line: Antimitotic activity against sea urchin embryo model assessed as cleavage alteration of fertilized egg compound treated at 8 to 20 mins post-fertilization and 45 to 55 mins prior to first mitotic cycle completion measured 2.5 to 5.5 hrs post-fertilization. The essentials:
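Fertilized eggs are exposed 8–20 min after fertilization to 2-fold decreasing concentrations. Stocks are 10 mM in DMSO, then diluted 10-fold in 95% EtOH; final DMSO is at most 0.05% and EtOH at most 1%. Embryos are kept as a monolayer, up to 2000 embryos/mL, in filtered seawater at room temperature. The value is the threshold concentration giving cleavage alteration, embryo death before hatching or full mitotic arrest. Duplicates were run.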

As a reminder, the GI50 is the concentration giving 50% growth inhibition. High values mean lower sensitivity of the cells, low ones greater sensitivity of the cells. With `COc1ccc(-c2nn[nH]c2-c2cc(OC)c3c(c2OC)OCO3)cc1`, the concentration for 50% growth inhibition (GI50) in the experiment with SK-MEL-28 came to 1780 nM; in the experiment with SNB-19, 1800 nM; in experiment [1] it was 3630 nM; in experiment [2], 595 nM; with NCI-H23 it was 1000 nM; with U-251, 362 nM. Moreover, the concentration for 50% growth inhibition (GI50) is 304 nM in the experiment with SR; 4020 nM in the experiment with SF-268; 2890 nM in the experiment with NCI-H322M; 720 nM in the experiment on IGROV-1; 766 nM with Malme-3M; 1930 nM in the experiment with PC-3. The GI50 in the experiment on OVCAR-8 turned out to be 1320 nM; in the experiment with MCF7 it was 352 nM. For the same compound, the EC in the experiment on Paracentrotus lividus was 0.5 µM.
In the case of `COc1ccc(-c2nn[nH]c2-c2cc(OC)c(OC)c(OC)c2)cc1`, the GI50 (with SNB-19; in [1]; in experiment [2]; in the experiment with NCI-H23; with U-251; with SR) was less than 10 nM in each case. Moreover, the GI50 is 21 nM in the experiment with SF-268; less than 10 nM in the experiment with NCI-H322M; less than 10 nM in the experiment on IGROV-1; 43 nM in the experiment on PC-3; less than 10 nM in the experiment on OVCAR-8; less than 10 nM in the experiment on MCF7. Also, the EC in the experiment on Paracentrotus lividus worked out at 0.005 µM.
